Assay results as given in ChEMBL document CHEMBL4477183, “Antimicrobial Peptide from the Wild Bee Hylaeus signatus Venom and Its Analogues: Structure-Activity Study and Synergistic Effect with Antibiotics” (J Nat Prod, 2016).
In brackets after ≈: the same amount, converted by molar mass. Non-standard residues stand in square brackets, D forms with d. Residues, ends and D or L forms follow the SMILES beside them. ξ: configuration not given here. ξNle = CCCCC(N)C(=O)O

How the values were obtained:
Bacillus subtilis = assay: Antimicrobial activity against Bacillus subtilis assessed as reduction in bacterial growth after 20 hrs by […]; format: functional
Outline: (§1)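 Broth microdilution in LB (YPG for C. albicans) with 2-fold serial dilutions, final 0.1–100 μM. Mid-log cells grown 3–5 h at 37 °C were added at about 5 × 10^5 cfu/mL, then incubated 20 h at 37 °C with shaking. A540 was read every 15 min to build growth curves. Medium with cells served as growth control; at least three runs in duplicate.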

Pseudomonas aeruginosa [1] = assay: Antimicrobial activity against Pseudomonas aeruginosa clinical isolates assessed as reduction in bacterial growth after 20 hrs by […]; format: functional; outline: as §1
Staphylococcus aureus [2] = assay: Antimicrobial activity against Staphylococcus aureus clinical isolates from university hospital in Motol assessed as reduction in bacterial growth after 20 hrs by drop diffusion test; format: functional
Pseudomonas aeruginosa [3] = assay: Antimicrobial activity against Pseudomonas aeruginosa clinical isolates assessed as FIC index in presence of rifampicin after 20 hrs by drop diffusion test; format: functional
Candida albicans = assay: Antifungal activity against Candida albicans assessed as reduction in fungal growth after 20 hrs by […]; format: functional; outline: as §1
Staphylococcus aureus [4] = assay: Antimicrobial activity against Staphylococcus aureus clinical isolates assessed as FIC index in presence of amoxicillin after 20 hrs by drop diffusion test; format: functional
Micrococcus luteus = assay: Antimicrobial activity against Micrococcus luteus assessed as reduction in bacterial growth after 20 hrs by […]; format: functional; outline: as §1
[5] = test system: Staphylococcus epidermidis; assay: Antimicrobial activity against Staphylococcus epidermidis assessed as reduction in bacterial growth after 20 hrs by broth microdilution assay
Staphylococcus aureus [6] = assay: Antimicrobial activity against Staphylococcus aureus clinical isolates from Liberec regional hospital assessed as reduction in bacterial growth after 20 hrs by […]; format: functional; outline: as §1
Staphylococcus aureus [7] = assay: Antimicrobial activity against Staphylococcus aureus 6271 assessed as reduction in bacterial growth after 20 hrs by broth microdilution assay; settings: Staphylococcus aureus, 6271, 20 h
[8] = Hemolytic activity in human type RBC after 1 hr; format: ADME, cell-based, Erythrocyte; settings: red blood cells (erythrocytes), read-out: LC50
Outline: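 Peptides at 2.5–400 μM were incubated with a 4% suspension of human erythrocytes in physiological solution for 1 h at 37 °C, then centrifuged at 250g for 5 min; supernatant A540 was read. Saline-treated cells gave 0% lysis and 0.2% Triton X-100 gave 100%. LC50 is the concentration lysing 50% of cells; duplicates in at least two independent experiments.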

Pseudomonas aeruginosa [9] = assay: Antimicrobial activity against Pseudomonas aeruginosa 5482 assessed as reduction in bacterial growth after 20 hrs […]; format: functional; settings: Pseudomonas aeruginosa, 5482, 20 h; outline: as §1
Pseudomonas aeruginosa [10] = assay: Antimicrobial activity against Pseudomonas aeruginosa clinical isolates assessed as FIC index in presence of tetracycline after 20 hrs by drop diffusion test; format: functional
Escherichia coli = assay: Antimicrobial activity against Escherichia coli assessed as reduction in bacterial growth after 20 hrs by […]; format: functional; outline: as §1
Staphylococcus aureus [11] = assay: Antimicrobial activity against Staphylococcus aureus clinical isolates from Liberec regional hospital assessed as reduction in bacterial growth after 20 hrs by broth microdilution assay

| Compound | MIC (Bacillus subtilis) [µM] | MIC (Pseudomonas aeruginosa [1]) [µM] | MIC (Staphylococcus aureus [2]) [µM] | fractional inhibitory concentration index (FICI) (Pseudomonas aeruginosa [3]) | MIC (Candida albicans) [µM] | fractional inhibitory concentration index (FICI) (Staphylococcus aureus [4]) | MIC (Micrococcus luteus) [µM] | MIC [5] [µM] | MIC (Staphylococcus aureus [6]) [µM] | MIC (Staphylococcus aureus [7]) [µM] | HC50 at 1 h [8] [µM] | MIC (Pseudomonas aeruginosa [9]) [µM] | fractional inhibitory concentration index (FICI) (Pseudomonas aeruginosa [10]) | MIC (Escherichia coli) [µM] | MIC (Staphylococcus aureus [11]) [µM] |
| --- | --- | --- | --- | --- | --- | --- | --- | --- | --- | --- | --- | --- | --- | --- | --- |
| CCCCC(NC(=O)[C@H](CC(C)C)NC(=O)[C@H](CO)NC(=O)[C@H](CO)NC(=O)C(CCCC)NC(=O)[C@@H](NC(=O)CN)[C@@H](C)CC)C(=O)N[C@@H](CCCCN)C(=O)N[C@@H](CCCCN)C(=O)N[C@@H](CC(C)C)C(=O)N[C@@H](CCCCN)C(=O)N[C@@H](CCCCN)C(=O)N[C@H](C(=O)N[C@H](C(=O)N[C@@H](C)C(N)=O)[C@@H](C)CC)[C@@H](C)CC (some centres not stated) (H-GI[ξNle]SSL[ξNle]KKLKKIIA-NH2) | ≤ 7 | 7.9 (≈ 12.8 µg/mL) | 6.7 (≈ 10.9 µg/mL) | 0.93 | 10 (≈ 16.2 µg/mL) | 0.55 | ≤ 3 | 2.5 (≈ 4.06 µg/mL) | 4 (≈ 6.5 µg/mL) | 13 (≈ 21.1 µg/mL) | 373 | 4 (≈ 6.5 µg/mL) | 0.58 | 10 (≈ 16.2 µg/mL) |  |
| H-GILKSLLKKLKKIIAK-NH2 | ≤ 7 | 8.9 | 10 | 0.33 | 24 | 0.54 | ≤ 3 | 2.2 | 4.3 | 17 | > 400 | 5 | 0.52 | 10 |  |
| H-GILSKLLKKLKKIIAK-NH2 | ≤ 7 | 8.5 | 10 | 0.34 | 45 | 0.33 | ≤ 3 | 1.8 | 5.9 | 23 | > 400 | 4.5 | 0.65 | 18 |  |
| H-GILSSLLKKWKKIIAK-NH2 | ≤ 7 | 7.1 | 20 | 0.42 | 11 | 0.44 | ≤ 3 | 2.7 |  | 20 | > 400 | 5 | 0.58 | 7.5 | 7.8 |
| H-GILSSLWKKLKKIIAK-NH2 | ≤ 7 | 8.8 | 5 | 0.44 | 11 | 0.56 | ≤ 3 | 2 | 2 | 5.3 | 197 | 5.3 | 0.65 | 3.4 |  |
| H-GILSSWLKKLKKIIAK-NH2 | ≤ 7 | 5.9 | 16 | 0.4 | 17 | 0.37 | ≤ 3 | 2 | 6.6 | 16 | > 400 | 4 | 0.65 | 11 |  |
| H-GIMSSLMKKLAAIIAK-NH2 | ≤ 7 | 17 | 10 | 0.51 | 8.4 | 0.56 | ≤ 3 | 5 |  | 7.2 | 93 | 8 | 0.76 | 3.6 | 10 |
| H-GIMSSLMKKLAKHIAK-NH2 | ≤ 7 | 20 | 63 | 0.25 | 14 | 0.31 | ≤ 3 | 6.2 |  | 63 | > 400 | 7.9 | 0.54 | 15 | 35 |
| H-GIMSSLMKKLAKIIAK-NH2 | ≤ 7 | 9.3 | 10 | 0.43 | 11 | 0.5 | ≤ 3 | 5 |  | 9 | 88 | 4.5 | 0.79 | 3.7 | 5.2 |
| H-GIMSSLMKKLAKIIKK-NH2 | ≤ 7 | 10 | 17 | 0.42 | 7.6 | 0.38 | ≤ 3 | 2.9 |  | 33 | > 400 | 5.2 | 0.54 | 15 | 8.6 |
| H-GIMSSLMKKLKKIIKK-NH2 | ≤ 7 | 9.9 | 65 | 0.36 | 6.3 | 0.17 | ≤ 3 | 1.7 |  | 54 | > 400 | 7.1 | 0.63 | 22 | 18 |
| H-GKLSSLWKKLKKIIAK-NH2 | ≤ 7 | 19 | 27 | 0.29 | 34 | 0.25 | ≤ 3 | 2.5 |  | 26 | > 400 | 6.8 | 0.54 | 20 | 11 |
| H-KILSSLLKKLKKIIAK-NH2 | ≤ 7 | 16 | 10 | 0.26 | 25 | 0.29 | ≤ 3 | 1.4 | 5.5 | 32 | 364 | 5 | 0.71 | 16 |  |
